For experiment [1], the system named is Trypanosoma cruzi. In words: Trypanocidal activity against epimastigote stage of Trypanosoma cruzi assessed as cell viability after 24 hrs by MTT assay. For orientation: Formazan colour is commonly taken as a measure of viable cells.
Experiment [2] relates to Vero. In words: Cytotoxicity against african green monkey Vero cells by MTT assay. The format is cell-based. The conditions noted are these: Chlorocebus sabaeus. An outline of the steps:
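Vero cells in RPMI 1640 without phenol red, with compound added from DMSO (final below 0.25% v/v). Read by MTT (5 mg/mL) plus 0.22 mg/mL phenazine methosulfate for 4 h at 37 °C, formazan dissolved in 10% SDS/0.01 M HCl overnight, OD at 570 nm. IC50 from four-parameter nonlinear fit; at least three experiments, triplicate cultures.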

A short description of experiment [3]: Antiproliferative activity against human PC3 cells after 72 hrs. The format is functional, cell-based. The conditions noted are these: PC-3, 72 h. Put shortly: (§1)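 Cells grown in DMEM with 10% FCS, penicillin/streptomycin and 1 mM glutamine. Seeded at 3 × 10³ cells/well and allowed to attach for 24 h at 37 °C in 5% CO₂. Exposed continuously for 72 h to four serial dilutions (12.5 to 100 µM), in triplicate; final DMSO 0.1%, DMSO-only controls. Read by sulforhodamine B after TCA fixation, with doxorubicin as reference.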

Experiment [4] relates to MDA-MB-231. In words: Antiproliferative activity against human MDA-MB-231 cells after 72 hrs. The conditions noted are these: MDA-MB-231, 72 h. It is filed as functional, cell-based. An outline of the steps: as §1
Experiment [5] deals with MCF7. In words: Antiproliferative activity against human MCF7 cells after 72 hrs. It is filed as functional, cell-based. The conditions noted are these: MCF7, 72 h. Put shortly:
as §1

The nature of experiment [6]: Antiproliferative activity against human dermal fibroblast cells after 72 hrs. The format is cell-based. Put shortly:
as §1

Experiment [7] has as its system MCF7. The experiment can be described thus: Selectivity index, ratio of IC50 for human dermal fibroblast cells to IC50 for human MCF7 cells. It is filed as functional. An outline of the steps:
(§2)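 Selectivity index calculated as IC50 in non-tumoral dermal human fibroblasts divided by IC50 in the cancer line. Both IC50s come from a 72 h sulforhodamine B growth assay with four dilutions (12.5–100 µM) in triplicate.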

The test system of experiment [8] is Fibroblast. The experiment can be described thus: Selectivity index, ratio of IC50 for human dermal fibroblast cells to IC50 for human PC3 cells. The format is functional. Put shortly:
as §2

For experiment [9], the system named is Trypanosoma cruzi. The experiment can be described thus: Trypanocidal activity against trypomastigote form of Trypanosoma cruzi infected in african green monkey Vero cells assessed as cell viability after 5 to 7 days by MTT assay. It is filed as functional.
A short description of experiment [10]: Selectivity index, ratio of CC50 for african green monkey Vero cells to IC50 for epimastigote stage of Trypanosoma cruzi. The format is functional. Put shortly: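 Selectivity index taken as Vero IC50 divided by epimastigote IC50. Both values are from MTT viability assays, with Vero cells read at 37 °C and epimastigotes at 28 °C.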
Experiment [11] relates to Fibroblast. The experiment can be described thus: Selectivity index, ratio of IC50 for human dermal fibroblast cells to IC50 for human MDA-MB-231 cells. It is filed as functional. An outline of the steps:
as §2

With `O=C1C=C(Nc2ccc(O)cc2)C(=O)c2ccccc21`, the concentration for half-maximal inhibition (IC50) in experiment [1] and in experiment [2] was more than 25 µM throughout.

Take `COc1ccc(NC2=CC(=O)c3ccccc3C2=O)cc1`: the half-maximal inhibitory concentration (IC50) was more than 25 µM in experiment [1]; 35.4 µM in experiment [3]; more than 100 µM in [4]; more than 100 µM in experiment [5]; 65.4 µM in [6]; more than 25 µM in experiment [2].

With `COc1ccc(OC)c(NC2=CC(=O)c3ccccc3C2=O)c1`, the half-maximal inhibitory concentration (IC50) in experiment [1] was 23.3 µM; in [3] it was 1.03 µM; in experiment [4], 87.5 µM; in experiment [5], 0.21 µM; in [6], more than 100 µM; in experiment [2], more than 50 µM. For the same compound, the results for the “Selectivity Index” value in experiment [7] and in experiment [8] were more than 480 and more than 97, respectively.

As to `COc1ccc(OC)c(NC2=C(Cl)C(=O)c3ccccc3C2=O)c1`, the IC50 in [1] and in [2] was more than 100 µM in each case.

For `O=C1C=C(Nc2ccc3ccccc3c2)C(=O)c2ccccc21`, the IC50 in experiment [1] was determined as 9.02 µM; in [2] it was 6.97 µM. The “inhibition (INH)” value in experiment [9] stood at 86.02%. For the same compound, the “Selectivity Index” value in experiment [10] is given as 0.77.

As for `O=C1C(O)=C(c2ccccc2[N+](=O)[O-])C(=O)c2ccccc21`, the IC50 in experiment [1] and in [2] was more than 100 µM throughout.

As for `COc1ccccc1NC1=CC(=O)c2ccccc2C1=O`, the IC50 was 3.49 µM in [1]; more than 100 µM in experiment [3]; more than 100 µM in [4]; more than 100 µM in experiment [5]; more than 100 µM in experiment [6]; more than 25 µM in experiment [2]. Also, the “inhibition (INH)” value in experiment [9] was 18.78%.

For `COc1cccc(NC2=CC(=O)c3ccccc3C2=O)c1`, the half-inhibitory concentration (IC50) in experiment [1] was more than 25 µM; in experiment [3] it was more than 100 µM; in experiment [4], more than 100 µM; in experiment [5], more than 100 µM; in [6], more than 100 µM; in [2], more than 25 µM.

`COc1ccc(NC2=CC(=O)c3ccccc3C2=O)cc1OC`: the IC50 in experiment [1] was 25 µM; in [3], 10.4 µM; in experiment [4], 10.2 µM; in experiment [5], 22.2 µM; in [6] it was more than 100 µM; in experiment [2], more than 25 µM.

With `COc1ccc(NC2=CC(=O)c3ccccc3C2=O)c(OC)c1`, the 50% inhibitory concentration (IC50) was more than 25 µM in experiment [1]; 60 µM in experiment [3]; more than 100 µM in [4]; more than 100 µM in experiment [5]; more than 100 µM in [6]; more than 25 µM in [2].

Regarding `CCCCCCOc1ccc(NC2=CC(=O)c3ccccc3C2=O)cc1`, the IC50 in experiment [1] is 1.72 µM; in [3] it was 27.9 µM; in [4] it was more than 100 µM; in experiment [5], more than 100 µM; in experiment [6], more than 100 µM; in [2], 27 µM. The “inhibition (INH)” value in experiment [9] is on record as 69.63%. For the same compound, the “Selectivity Index” value in [10] was 16.

For `Cc1ccc(NC2=CC(=O)c3ccccc3C2=O)c(C)c1`, the IC50 in experiment [1] and in [2] was more than 25 µM throughout.

`CCCCCCOc1ccc(NC2=C(Cl)C(=O)c3ccccc3C2=O)cc1`: the half-inhibitory concentration (IC50) in experiment [1] was 6.04 µM; in [3], more than 100 µM; in [4], more than 100 µM; in experiment [5], more than 100 µM; in experiment [6], more than 100 µM; in [2], 196 µM. Also, the “inhibition (INH)” value in experiment [9] is 46.3%. In addition, the “Selectivity Index” value in experiment [10] was found to be 32.

Consider `O=C1C=C(Nc2cccc3ccccc23)C(=O)c2ccccc21`, for which the IC50 in experiment [1] was 15.9 µM; in [2] it was more than 25 µM. For the same compound, the “inhibition (INH)” value in experiment [9] came out at 59.67%.

Take `COc1cccc2c3c([nH]c12)C(=O)c1ccccc1C3=O`: the IC50 was 20.9 µM in experiment [1]; more than 100 µM in [3]; more than 100 µM in [4]; more than 100 µM in experiment [5]; more than 100 µM in experiment [6]; 21.7 µM in experiment [2]. The “inhibition (INH)” value in experiment [9] is 12.21%. Besides, the “Selectivity Index” value in experiment [10] is 0.95.

As for `COc1ccc2c3c([nH]c2c1)C(=O)c1ccccc1C3=O`, the IC50 in experiment [1] and in experiment [2] was more than 25 µM each time.

As for `COc1ccc2[nH]c3c(c2c1)C(=O)c1ccccc1C3=O`, the concentration for half-maximal inhibition (IC50) was more than 50 µM in experiment [1]; more than 100 µM in experiment [3]; more than 100 µM in experiment [4]; more than 100 µM in experiment [5]; more than 100 µM in experiment [6]; more than 50 µM in experiment [2].

On to `COc1ccc(OC)c2c3c([nH]c12)C(=O)c1ccccc1C3=O`, for which the IC50 in experiment [1] and in experiment [2] was more than 100 µM throughout.

For the compound `CCCCCCOc1ccc2[nH]c3c(c2c1)C(=O)c1ccccc1C3=O`, the half-maximal inhibitory concentration (IC50) in experiment [1] and in experiment [2] was more than 100 µM in each case.

For `COc1cc2c(cc1OC)C(=O)c1c([nH]c3cc(OC)c(OC)cc13)C2=O`, the half-maximal inhibitory concentration (IC50) in experiment [1] and in [2] was more than 100 µM throughout.

On to `COc1ccc2c(c1)c1c(n2C)C(=O)c2ccccc2C1=O`, for which the IC50 in experiment [1] was more than 25 µM; in [3], more than 100 µM; in experiment [4] it was more than 100 µM; in [5], more than 100 µM; in experiment [6], more than 100 µM; in experiment [2], more than 25 µM.

As to `COc1cc2c3c(n(C)c2cc1OC)C(=O)c1ccccc1C3=O`, the concentration for half-maximal inhibition (IC50) in [1], in [3], in experiment [4], in [5], in experiment [6] and in experiment [2] was more than 100 µM each time.

For `COc1ccc(OC)c(NC2=CC(=O)c3ncccc3C2=O)c1`, the half-inhibitory concentration (IC50) in [1] came to 2.45 µM; in [3], 0.53 µM; in experiment [4], 8.8 µM; in experiment [5], 0.12 µM; in experiment [6], 22.5 µM; in experiment [2], 15.4 µM. Moreover, the “Selectivity Index” value was 188 in experiment [7], 42 in experiment [8] and 6.3 in experiment [10]. Further, in experiment [9], the “inhibition (INH)” value is recorded as 32.62%.

Take `O=C1C(Cl)=C(Nc2cccnc2)C(=O)c2ccccc21`: the half-inhibitory concentration (IC50) in experiment [1] and in [2] was more than 100 µM throughout.

For the compound `Cc1cnc2c(c1)C(=O)C=C(Nc1ccccc1)C2=O`, the IC50 in experiment [1] was 5.79 µM; in [2] it was 16.2 µM. Further, in [9], the “inhibition (INH)” value turned out to be 58.2%. In addition, the “Selectivity Index” value in experiment [10] was 2.7.

Consider `COc1ccc(OC)c(NC2=CC(=O)C3=C(OC(C)(C)C3)C2=O)c1`, for which the half-maximal inhibitory concentration (IC50) came out at 12.3 µM in experiment [1] and 15.5 µM in experiment [2]. The “inhibition (INH)” value in experiment [9] turned out to be 7.5%. In experiment [10], the “Selectivity Index” value worked out at 1.3.

Take `Cn1ncc2c1C(=O)C1=C(CC(C)(C)O1)C2=O`: the concentration for half-maximal inhibition (IC50) in [1] came to 2.53 µM; in [2], 13.4 µM. Besides, the “inhibition (INH)” value in experiment [9] is 38.57%. Further, the “Selectivity Index” value in experiment [10] amounted to 5.3.

Turning to `COc1cc2c(cc1OC)C(=O)C(c1cc(OC)c(OC)cc1[N+](=O)[O-])=C(O)C2=O`, the concentration for half-maximal inhibition (IC50) in experiment [1] and in [2] was more than 100 µM in each case.

As for `O=C1C=C(Nc2ccccc2)C(=O)c2ccccc21`, the IC50 in [1] was more than 25 µM; in [2] it was more than 10 µM.

Consider `O=C1c2ccccc2C(=O)c2c1[nH]c1ccccc21` [BENZOCARBAZOLEDIONE], for which the IC50 in [1] and in experiment [2] was more than 10 µM throughout.

For the compound `COc1cccc2c1C(=O)c1c(O)c3c(c(O)c1C2=O)C[C@@](O)(C(=O)CO)C[C@@H]3O[C@H]1C[C@H](N)[C@H](O)[C@H](C)O1` [DOXORUBICIN], the IC50 in experiment [3] was found to be 0.54 µM; in experiment [4] it was 0.31 µM; in experiment [5], 0.32 µM; in experiment [6], 7.86 µM. In addition, the “Selectivity Index” value was 25 in [7], 25 in [11] and 15 in [8].

In the case of `CC1CS(=O)(=O)CCN1/N=C/c1ccc([N+](=O)[O-])o1` (stereo not given) [NIFURTIMOX], the IC50 in experiment [1] turned out to be 21.1 µM; in [2], 411 µM. In addition, the “inhibition (INH)” value in experiment [9] came out at 42.62%. Also, the “Selectivity Index” value in experiment [10] is on record as 20.

A word on the IC50: it is the concentration that gives 50% inhibition.

Values taken from ChEMBL document CHEMBL3351423, “2-Phenylaminonaphthoquinones and related compounds: synthesis, trypanocidal and cytotoxic activities” (Bioorg Med Chem, 2014).
